{
  "source": "ChEMBL document CHEMBL3860041",
  "about": "“Synthesis, biological evaluation and molecular modeling study of some new methoxylated 2-benzylthio-quinazoline-4(3H)-ones as nonclassical antifolates” (Bioorg Med Chem Lett, 2016)",
  "format_in_all_cases": "functional",
  "key": {"[1]": {"test": "Growth inhibition of human K562 cells at 10 uM after 48 hrs by SRB assay relative to control", "settings": "K562, 48 h, read-out: GI", "procedure,_shortened": "(§1)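 NCI 60-cell-line panel, nine tumor subpanels; compounds tested at a single dose of 10 μM in the primary screen.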"}, "[2]": {"test": "Growth inhibition of human RPMI8226 cells at 10 uM after 48 hrs by SRB assay relative to control", "settings": "RPMI-8226, 48 h, read-out: GI", "procedure,_shortened": "as §1"}, "[3]": {"test": "Growth inhibition of human HOP62 cells at 10 uM after 48 hrs by SRB assay relative to control", "settings": "HOP-62, 48 h, read-out: GI", "procedure,_shortened": "as §1"}, "[4]": {"test": "Growth inhibition of human NCI-H23 cells at 10 uM after 48 hrs by SRB assay relative to control", "settings": "NCI-H23, 48 h, read-out: GI", "procedure,_shortened": "as §1"}, "[5]": {"test": "Growth inhibition of human NCI-H460 cells at 10 uM after 48 hrs by SRB assay relative to control", "settings": "NCI-H460, 48 h, read-out: GI", "procedure,_shortened": "as §1"}, "[6]": {"test": "Growth inhibition of human NCI-H522 cells at 10 uM after 48 hrs by SRB assay relative to control", "settings": "NCI-H522, 48 h, read-out: GI", "procedure,_shortened": "as §1"}, "[7]": {"test": "Growth inhibition of human COLO205 cells at 10 uM after 48 hrs by SRB assay relative to control", "settings": "COLO 205, 48 h, read-out: GI", "procedure,_shortened": "as §1"}, "[8]": {"test": "Growth inhibition of human HCT116 cells at 10 uM after 48 hrs by SRB assay relative to control", "settings": "HCT-116, 48 h, read-out: GI", "procedure,_shortened": "as §1"}, "[9]": {"test": "Growth inhibition of human HCT15 cells at 10 uM after 48 hrs by SRB assay relative to control", "settings": "HCT-15, 48 h, read-out: GI", "procedure,_shortened": "as §1"}, "[10]": {"test": "Growth inhibition of human KM12 cells at 10 uM after 48 hrs by SRB assay relative to control", "settings": "KM12, 48 h, read-out: GI", "procedure,_shortened": "as §1"}, "[11]": {"test": "Growth inhibition of human SW620 cells at 10 uM after 48 hrs by SRB assay relative to control", "settings": "SW-620, 48 h, read-out: GI", "procedure,_shortened": "(§2)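 Primary screen across the full NCI 60 human tumour cell line panel, which covers nine tumour subpanels. A single dose of 10 μM was applied to each line, and growth was recorded for each cell line.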"}, "[12]": {"test": "Growth inhibition of human SF295 cells at 10 uM after 48 hrs by SRB assay relative to control", "settings": "SF-295, 48 h, read-out: GI", "procedure,_shortened": "as §1"}, "[13]": {"test": "Growth inhibition of human MALME-3M cells at 10 uM after 48 hrs by SRB assay relative to control", "settings": "read-out: GI", "procedure,_shortened": "as §1"}, "[14]": {"test": "Growth inhibition of human M14 cells at 10 uM after 48 hrs by SRB assay relative to control", "settings": "M14, 48 h, read-out: GI", "procedure,_shortened": "as §1"}, "[15]": {"test": "Growth inhibition of human SK-MEL-2 cells at 10 uM after 48 hrs by SRB assay relative to control", "settings": "SK-MEL-2, 48 h, read-out: GI", "procedure,_shortened": "as §2"}, "[16]": {"test": "Growth inhibition of human IGROV1 cells at 10 uM after 48 hrs by SRB assay relative to control", "settings": "IGROV-1, 48 h, read-out: GI", "procedure,_shortened": "as §1"}, "[17]": {"test": "Growth inhibition of human OVCAR3 cells at 10 uM after 48 hrs by SRB assay relative to control", "settings": "OVCAR-3, 48 h, read-out: GI", "procedure,_shortened": "as §1"}, "[18]": {"test": "Growth inhibition of human OVCAR5 cells at 10 uM after 48 hrs by SRB assay relative to control", "settings": "OVCAR-5, 48 h, read-out: GI", "procedure,_shortened": "as §1"}, "[19]": {"test": "Growth inhibition of human NCI/ADR-RES cells at 10 uM after 48 hrs by SRB assay relative to control", "settings": "read-out: GI", "procedure,_shortened": "as §1"}, "[20]": {"test": "Growth inhibition of human ACHN cells at 10 uM after 48 hrs by SRB assay relative to control", "settings": "read-out: GI", "procedure,_shortened": "as §1"}, "[21]": {"test": "Growth inhibition of human PC3 cells at 10 uM after 48 hrs by SRB assay relative to control", "settings": "PC-3, 48 h, read-out: GI", "procedure,_shortened": "as §1"}, "[22]": {"test": "Growth inhibition of human BT549 cells at 10 uM after 48 hrs by SRB assay relative to control", "settings": "BT-549, 48 h, read-out: GI", "procedure,_shortened": "as §1"}, "[23]": {"test": "Growth inhibition of human T47D cells at 10 uM after 48 hrs by SRB assay relative to control", "settings": "read-out: GI", "procedure,_shortened": "as §2"}, "[24]": {"test": "Growth inhibition of human MDA-MB-468 cells at 10 uM after 48 hrs by SRB assay relative to control", "settings": "MDA-MB-468, 48 h, read-out: GI", "procedure,_shortened": "as §1"}, "Cancer cell lines [25]": {"test_system": "Cancer cell lines", "test": "Potency index, ratio of 5-fluorouracil GI50 to compound GI50 for human breast cancer cells", "procedure,_shortened": "(§3)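 GI50 for each cell line came from NCI panel testing over a 5-log dose range, with 5-fluorouracil tested alongside as the reference drug. The index relates the 5-fluorouracil GI50 to the compound GI50 within each tumour subpanel.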"}, "Melanoma cell": {"test_system": "Melanoma cell", "test": "Potency index, ratio of 5-fluorouracil GI50 to compound GI50 for human melanoma cells", "procedure,_shortened": "as §3"}, "Cancer cell lines [26]": {"test_system": "Cancer cell lines", "test": "Potency index, ratio of 5-fluorouracil GI50 to compound GI50 for human colon cancer cells", "procedure,_shortened": "as §3"}, "Cancer cell lines [27]": {"test_system": "Cancer cell lines", "test": "Potency index, ratio of 5-fluorouracil GI50 to compound GI50 for human non-small cell lung cancer cells", "procedure,_shortened": "as §3"}, "[28]": {"test": "Growth inhibition of human CNS cancer cells after 48 hrs by SRB assay", "settings": "Cancer cell lines", "procedure,_shortened": "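Five-log dose range against NCI tumor cell lines, monitoring GI50, TGI and LC50 for each cell line; MG-MID values derived across the panel; 5-fluorouracil positive control.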"}, "[29]": {"test": "Growth inhibition of human leukemia cells after 48 hrs by SRB assay", "settings": "Leukemia cell", "procedure,_shortened": "(§4)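 Follow-up NCI panel testing over a 5-log dose range for each cell line. GI50, TGI and LC50 were monitored, with 5-fluorouracil run as the positive control. Values are grouped by tumour subpanel.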"}, "[30]": {"test": "Growth inhibition of human non-small cell lung cancer cells after 48 hrs by SRB assay", "settings": "Cancer cell lines", "procedure,_shortened": "as §4"}, "[31]": {"test": "Growth inhibition of human ovarian cancer cells after 48 hrs by SRB assay", "settings": "Cancer cell lines", "procedure,_shortened": "as §4"}, "[32]": {"test": "Growth inhibition of human prostate cancer cells after 48 hrs by SRB assay", "settings": "Cancer cell lines", "procedure,_shortened": "as §4"}, "[33]": {"test": "Growth inhibition of human breast cancer cells after 48 hrs by SRB assay", "settings": "Cancer cell lines", "procedure,_shortened": "as §4"}},
  "data": [
    {"smiles": "COc1ccccc1-n1c(SCc2cc(OC)c(OC)c(OC)c2)nc2ccc(Cl)cc2c1=O", "values": [
      {"measurement": "inhibition of growth at 10 µM", "setting": "[1]", "value": 87.3, "unit": "%"},
      {"measurement": "inhibition of growth at 10 µM", "setting": "[2]", "value": 82.6, "unit": "%"},
      {"measurement": "inhibition of growth at 10 µM", "setting": "[3]", "value": 48.2, "unit": "%"},
      {"measurement": "inhibition of growth at 10 µM", "setting": "[4]", "value": 63.9, "unit": "%"},
      {"measurement": "inhibition of growth at 10 µM", "setting": "[5]", "value": 89.2, "unit": "%"},
      {"measurement": "inhibition of growth at 10 µM", "setting": "[6]", "value": "< 10", "unit": "%"},
      {"measurement": "inhibition of growth at 10 µM", "setting": "[7]", "value": 72, "unit": "%"},
      {"measurement": "inhibition of growth at 10 µM", "setting": "[8]", "value": 78.9, "unit": "%"},
      {"measurement": "inhibition of growth at 10 µM", "setting": "[9]", "value": 72.2, "unit": "%"},
      {"measurement": "inhibition of growth at 10 µM", "setting": "[10]", "value": 83.6, "unit": "%"},
      {"measurement": "inhibition of growth at 10 µM", "setting": "[11]", "value": 83.2, "unit": "%"},
      {"measurement": "inhibition of growth at 10 µM", "setting": "[12]", "value": 68.2, "unit": "%"},
      {"measurement": "inhibition of growth at 10 µM", "setting": "[13]", "value": 67.1, "unit": "%"},
      {"measurement": "inhibition of growth at 10 µM", "setting": "[14]", "value": 84.1, "unit": "%"},
      {"measurement": "inhibition of growth at 10 µM", "setting": "[15]", "value": "< 10", "unit": "%"},
      {"measurement": "inhibition of growth at 10 µM", "setting": "[16]", "value": 52.3, "unit": "%"},
      {"measurement": "inhibition of growth at 10 µM", "setting": "[17]", "value": 99.5, "unit": "%"},
      {"measurement": "inhibition of growth at 10 µM", "setting": "[18]", "value": 46.7, "unit": "%"},
      {"measurement": "inhibition of growth at 10 µM", "setting": "[19]", "value": 79.8, "unit": "%"},
      {"measurement": "inhibition of growth at 10 µM", "setting": "[20]", "value": 55.8, "unit": "%"},
      {"measurement": "inhibition of growth at 10 µM", "setting": "[21]", "value": 80.4, "unit": "%"},
      {"measurement": "inhibition of growth at 10 µM", "setting": "[22]", "value": 60.5, "unit": "%"},
      {"measurement": "inhibition of growth at 10 µM", "setting": "[23]", "value": 56.1, "unit": "%"},
      {"measurement": "inhibition of growth at 10 µM", "setting": "[24]", "value": 84.4, "unit": "%"},
      {"measurement": "RatioGI50", "setting": "Cancer cell lines [25]", "value": "2 - 10"},
      {"measurement": "RatioGI50", "setting": "Melanoma cell", "value": "2 - 10"},
      {"measurement": "RatioGI50", "setting": "Cancer cell lines [26]", "value": "2 - 10"},
      {"measurement": "RatioGI50", "setting": "Cancer cell lines [27]", "value": "2 - 10"},
      {"measurement": "GI50", "setting": "[28]", "value": 7.9, "unit": "µM"},
      {"measurement": "LC50 (lethal concentration, 50% net cell kill)", "setting": "[28]", "value": "> 100", "unit": "µM"},
      {"measurement": "TGI", "setting": "[28]", "value": 63.1, "unit": "µM"},
      {"measurement": "GI50", "setting": "[29]", "value": 2.4, "unit": "µM"},
      {"measurement": "TGI", "setting": "[29]", "value": 86.5, "unit": "µM"},
      {"measurement": "CC50", "setting": "[29]; read-out: LC50 (the source's name)", "value": "> 100", "unit": "µM"},
      {"measurement": "GI50", "setting": "[30]", "value": 5.8, "unit": "µM"},
      {"measurement": "LC50 (concentration killing 50% of cells)", "setting": "[30]", "value": "> 100", "unit": "µM"},
      {"measurement": "TGI", "setting": "[30]", "value": "> 100", "unit": "µM"},
      {"measurement": "GI50", "setting": "[31]", "value": 6.7, "unit": "µM"},
      {"measurement": "LC50 (50% lethal concentration)", "setting": "[31]", "value": "> 100", "unit": "µM"},
      {"measurement": "TGI", "setting": "[31]", "value": 87.9, "unit": "µM"},
      {"measurement": "GI50", "setting": "[32]", "value": 5.9, "unit": "µM"},
      {"measurement": "LC50 (concentration killing 50% of cells)", "setting": "[32]", "value": "> 100", "unit": "µM"},
      {"measurement": "TGI", "setting": "[32]", "value": "> 100", "unit": "µM"},
      {"measurement": "GI50", "setting": "[33]", "value": 3.5, "unit": "µM"},
      {"measurement": "LC50", "setting": "[33]", "value": "> 100", "unit": "µM"},
      {"measurement": "TGI", "setting": "[33]", "value": 84.8, "unit": "µM"}
    ]}
  ]
}
